Calls of active or inactive are those of the source. No cut-off for these calls is given here.
Columns and labels:
Mus musculus [1] = test: Anticonvulsant activity in intraperitoneally dosed Albino Swiss CD1 mouse assessed as time to peak effect by maximal electroshock test; type: functional
Mus musculus [2] = test: Anticonvulsant activity in intraperitoneally dosed Albino Swiss CD1 mouse assessed as time to peak effect after 2 hrs by subcutaneous pentylenetetrazole test; type: functional
Mus musculus [3] = test: Anticonvulsant activity in intraperitoneally dosed Albino Swiss CD1 mouse by maximal electroshock test; type: functional; settings: Albino Swiss CD1, ip
In short: (§1)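 Male CD-1 mice were dosed ip (0.1 mL/10 g, methylcellulose vehicle), at least four dose groups of 6 mice each. Protection in MES meant no hindlimb tonic extension after a 25 mA, 50 Hz, 0.2 s ear-electrode shock. Protection in scPTZ meant no clonus over 30 min.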

Mus musculus [4] = test: Anticonvulsant activity in intraperitoneally dosed Albino Swiss CD1 mouse by subcutaneous pentylenetetrazole test; type: functional; in short: as §1
Mus musculus [5] = test: Neurological toxicity in Albino Swiss CD1 mouse at 100 mg/kg, ip after 2 hrs by rotarod test; type: organism-based; design: dose 100 mg/kg, route intraperitoneal; settings: in vivo
In short: (§2)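 Mice were trained on a 2 cm rod for 3 min, with unlimited trials, at least 24 h before testing. Each was then dosed ip at 100 mg/kg and tested at 10 rpm 0.5 h or 2 h later, in groups of 4. Failure to stay on the rod for at least 1 min indicated neurotoxicity.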

Mus musculus [6] = test: Anticonvulsant activity in Albino Swiss CD1 mouse at 100 mg/kg, ip after 0.5 hrs by subcutaneous pentylenetetrazole test; type: functional, organism-based; design: dose 100 mg/kg
In short: (§3)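 Male CD-1 mice, 16–26 g, in groups of 4, each mouse used once, were given 100 mg/kg ip (0.1 mL/10 g, methylcellulose vehicle). MES used 25 mA, 500 V, 50 Hz delivered by ear electrodes for 0.2 s, and absence of hindlimb tonic extension counted as protection. In scPTZ, mice without clonic convulsions over 30 min of observation counted as protected. Both tests were run 0.5 h or 2 h after dosing.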

[7] = Neurological toxicity in intraperitoneally dosed Albino Swiss CD1 mouse by rotarod test; type: organism-based; settings: in vivo, ip
In short: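 Mice trained on the rotarod were given various ip doses, four groups in all, and tested at 10 rpm. Failure to stay on the rod for at least 1 min indicated neurotoxicity.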

Mus musculus [8] = test: Anticonvulsant activity in Albino Swiss CD1 mouse at 100 mg/kg, ip after 2 hrs by subcutaneous pentylenetetrazole test; type: functional, organism-based; design: dose 100 mg/kg; in short: as §3
Mus musculus [9] = test: Anticonvulsant activity in Albino Swiss CD1 mouse at 100 mg/kg, ip after 2 hrs by maximal electroshock test; type: functional, organism-based; design: dose 100 mg/kg; in short: as §3
Mus musculus [10] = test: Anticonvulsant activity in intraperitoneally dosed Albino Swiss CD1 mouse after 0.5 hrs by maximal electroshock test; type: functional; in short: as §1
Mus musculus [11] = test: Neurological toxicity in Albino Swiss CD1 mouse at 100 mg/kg, ip after 0.5 hrs by rotarod test; type: organism-based; design: dose 100 mg/kg, route intraperitoneal; settings: in vivo; in short: as §2
Mus musculus [12] = species: Mus musculus; test: Protective index, ratio of neurotoxic TD50 in Albino Swiss CD1 mouse by rotarod test to anticonvulsant ED50 in Albino Swiss CD1 mouse by maximal electroshock test
In short: (§4)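 The protective index is the rotarod TD50 divided by the MES or scPTZ ED50. Each value came from ip dosing in male CD-1 mice with probit analysis, and the reference drugs were tested under the same conditions.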

Mus musculus [13] = test: Anticonvulsant activity in Albino Swiss CD1 mouse at 100 mg/kg, ip after 0.5 hrs by maximal electroshock test; type: functional, organism-based; design: dose 100 mg/kg; in short: as §3
Mus musculus [14] = test: Anticonvulsant activity in intraperitoneally dosed Albino Swiss CD1 mouse after 0.5 hrs by subcutaneous pentylenetetrazole test; type: functional; in short: as §1
Mus musculus [15] = test: Protective index, ratio of neurotoxic TD50 in Albino Swiss CD1 mouse by rotarod test to anticonvulsant ED50 in Albino Swiss CD1 mouse by subcutaneous pentylenetetrazole test; in short: as §4

Compound	Time (Mus musculus [1])	Time (Mus musculus [2])	ED50 (Mus musculus [3])	ED50 (Mus musculus [4])	Activity (Mus musculus [5])	Activity (Mus musculus [6])	TD50 [7]	Activity (Mus musculus [8])	Activity (Mus musculus [9])	MED50 (Mus musculus [10])	Activity (Mus musculus [11])	Ratio TD50/ED50 (Mus musculus [12])	Activity (Mus musculus [13])	MED50 (Mus musculus [14])	Ratio TD50/ED50 (Mus musculus [15])
CCCC(CCC)C(=O)O [VALPROIC ACID]	0.5 h	0.5 h													
CCC1(C)CC(=O)NC1=O (stereo unspecified) [ETHOSUXIMIDE]	0.25 h	0.25 h	> 500 mg/kg												
COC[C@@H](NC(C)=O)C(=O)NCc1ccccc1 [LACOSAMIDE]	0.5 h	0.5 h	9.24 mg/kg	> 500 mg/kg											
CC1CC(=O)N(C(C)C(=O)NCc2ccccc2F)C1=O (racemic)	0.5 h	0.5 h	80.5 mg/kg		Non-toxic	inactive	239 mg/kg	inactive	inactive	100 mg/kg	Non-toxic	2.97			
CC1CC(=O)N(C(C)C(=O)NCc2cccc(F)c2)C1=O (racemic)	0.5 h	0.5 h	130 mg/kg		Non-toxic	inactive	297 mg/kg	inactive	inactive	100 mg/kg	Non-toxic	2.29			
CC(C(=O)NCc1ccccc1Cl)N1C(=O)CCC1=O (racemic)	0.5 h	0.5 h	74.5 mg/kg		Non-toxic	inactive	340 mg/kg	inactive	inactive	100 mg/kg	Non-toxic	4.57			
CC(C(=O)NCc1ccc(F)cc1)N1C(=O)CCC1=O (racemic)					Non-toxic	inactive		inactive	inactive		Non-toxic		inactive		
CC1CC(=O)N(C(C)C(=O)NCc2ccccc2Cl)C1=O (racemic)	0.5 h	0.5 h	85.8 mg/kg		Non-toxic	inactive	275 mg/kg	inactive	inactive	100 mg/kg	Non-toxic	3.2			
CCC(C(=O)NCC1CCCCC1)N1C(=O)CCC1=O (racemic)					Non-toxic	inactive		inactive	inactive		Non-toxic		inactive		
CC1CC(=O)N(C(C)C(=O)NCc2ccc(Cl)cc2)C1=O (racemic)					Non-toxic	inactive		inactive	inactive		Non-toxic		inactive		
CC(C(=O)NCc1cccc(Cl)c1)N1C(=O)CCC1=O (racemic)	0.5 h	0.5 h	82 mg/kg		Non-toxic	inactive	347 mg/kg	inactive	inactive	100 mg/kg	Non-toxic	4.23			
CCC(C(=O)NCc1ccc(C(F)(F)F)cc1)N1C(=O)CCC1=O (racemic)	0.5 h	0.5 h	69.4 mg/kg	80.4 mg/kg	Non-toxic		112 mg/kg	inactive	inactive	100 mg/kg	Non-toxic	1.62		100 mg/kg	1.4
CC1CC(=O)N(C(C)C(=O)NCC2CCCCC2)C1=O (racemic)					Non-toxic	inactive		inactive	inactive		Non-toxic		inactive		

Reference: ChEMBL document CHEMBL3400073, “Design, synthesis and biological evaluation of new hybrid anticonvulsants derived from N-benzyl-2-(2,5-dioxopyrrolidin-1-yl)propanamide and 2-(2,5-dioxopyrrolidin-1-yl)butanamide derivatives” (Bioorg Med Chem, 2015)
